Measured values reported in ChEMBL document CHEMBL1138180, “Design and synthesis of new tetrazolyl- and carboxy-biphenylylmethyl-quinazolin-4-one derivatives as angiotensin II AT1 receptor antagonists” (J Med Chem, 2006).
Activity calls are given as the source filed them. No cut-off for these calls is given here.

Columns and labels:
Rattus norvegicus [1] = assay: Reduction of the systolic blood pressure in normotensive Sprague-Dawley rat at 3 mg/kg, ip; assay type: functional, organism-based; parameters: dose 3 mg/kg; conditions: Artery
Summary of the method: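 Normotensive male rats (230-250 g), n = 6 per group, given a single ip dose of 3 mg/kg in 0.1 mL DMSO, with a DMSO vehicle control. Systolic BP measured 2 h later by tail-cuff in conscious, cage-acclimatized rats in a 31-32 °C chamber. Mean % reduction versus control reported; ANOVA/LSD.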

[2] = target: T1, Type-1 angiotensin II receptor (Homo sapiens) (UniProt P30556); assay: Displacement of [125I]-Sar(1)Ile(8)-Ang 2 from human AT1 receptor in CHO cells; assay type: cell-based
T1 sequence (whole entry): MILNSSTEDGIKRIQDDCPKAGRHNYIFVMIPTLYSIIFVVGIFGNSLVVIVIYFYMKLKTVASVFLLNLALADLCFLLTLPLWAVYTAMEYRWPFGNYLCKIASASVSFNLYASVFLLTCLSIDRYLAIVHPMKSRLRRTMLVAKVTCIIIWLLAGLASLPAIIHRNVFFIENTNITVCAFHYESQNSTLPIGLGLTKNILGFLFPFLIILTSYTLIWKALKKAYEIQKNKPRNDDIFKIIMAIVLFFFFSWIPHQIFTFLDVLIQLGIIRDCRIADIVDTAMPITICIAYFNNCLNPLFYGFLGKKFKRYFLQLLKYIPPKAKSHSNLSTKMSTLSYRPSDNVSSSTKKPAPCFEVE
Summary of the method: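 Membranes from CHO cells stably expressing human AT1 receptor, in 50 mM Tris-HCl pH 7.4 with 100 mM NaCl, 6 mM MgCl2 and 0.1% BSA. ~50 µg protein incubated 1 h at room temperature with 0.15 nM 125I-Sar1Ile8-Ang II, with or without competitor at 10 µM final. Bound ligand separated by centrifugation, counted as cpm. Control had DMSO and no competitor. Mean cpm ± SEM.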

Rattus norvegicus [3] = assay: Reduction of the systolic blood pressure in hypertensive Sprague-Dawley rat at 3 mg/kg, ip; assay type: functional, organism-based; parameters: dose 3 mg/kg; conditions: Artery
Summary of the method: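 Male rats (230-250 g) made hypertensive with DOCA 10 mg/kg sc daily plus 8% NaCl diet for 3-4 weeks. Single ip dose of 3 mg/kg in 0.1 mL DMSO, n = 6 per group. Systolic BP measured by tail-cuff in conscious rats 24 h before and 2 h after dosing. Normotensive and hypertensive DMSO controls included. Mean ± SE, ANOVA/LSD.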

Activity [2]	Compound	Activity (Rattus norvegicus [1])	Activity (Rattus norvegicus [3])
Active	O=c1[nH]c2ccccc2c(=O)n1Cc1ccc(-c2ccccc2-c2nn[nH]n2)cc1	Active	Active
inactive	Oc1nc(SCc2ccc(-c3ccccc3-c3nn[nH]n3)cc2)nc2ccccc12		
Active	CCCCc1nc(Cl)c(CO)n1Cc1ccc(-c2ccccc2-c2nnn[nH]2)cc1	Active	Active
Active	CSc1nc2ccccc2c(=O)n1Cc1ccc(-c2ccccc2C(=O)O)cc1	Active	Active
Active	CSc1nc2ccccc2c(=O)n1Cc1ccc(-c2ccccc2-c2nn[nH]n2)cc1	Active	Active
